Compounds with a hit are over-represented: about 2.3% of the library has one in this group of screens.
TDP2 absorb: blocks human TDP2 phosphodiesterase activity; O95551; recombinant TDP2, T5PNP hydrolysis, p-nitrophenol absorbance 415 nm; inhibition, % at 12.8 µM; 370,000 tested, 0.34% active; AID 720702;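 active means inhibition above the mean of all tested compounds plus 3 SD, set per campaign, cut at about 25% in these data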;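 further: 0% = DMSO with enzyme and 100% = buffer with substrate but no TDP2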
Target sequence (O95551 whole entry, looked up): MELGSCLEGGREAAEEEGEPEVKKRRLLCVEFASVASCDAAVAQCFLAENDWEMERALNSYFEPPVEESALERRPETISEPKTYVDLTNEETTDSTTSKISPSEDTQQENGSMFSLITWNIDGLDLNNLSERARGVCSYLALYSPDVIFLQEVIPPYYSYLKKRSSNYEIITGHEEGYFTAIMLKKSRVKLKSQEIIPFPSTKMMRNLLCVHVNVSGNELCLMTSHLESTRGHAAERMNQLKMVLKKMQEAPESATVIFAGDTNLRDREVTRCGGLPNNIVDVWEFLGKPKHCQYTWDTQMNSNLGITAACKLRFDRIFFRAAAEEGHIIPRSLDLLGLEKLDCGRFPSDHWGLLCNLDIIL
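Material: recombinant human TDP2; quantity: TDP2 enzyme at 120 nM final; medium: Tris-HCl pH 7.5 with MgCl2; compound: single concentration, 12.8 µM nominal, with 1% DMSO; incubation: 2 h enzyme incubation at 37 °C; signal: epi absorbance; measure: percent inhibition; benchmarks: high control without enzyme, low control DMSO plus TDP2; repeats: singlicate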
PAFAH1B3 FP inh: PAFAH1B3 (human) inhibition. recombinant PAFAH1B3, FP-rhodamine probe, fluorescence polarization. inhibition, % at 3.39 µM. 340,000 tested, 0.28% active. AID 492972;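 active means inhibition above the screen-wide average of all tested compounds plus 3 SD, cut at about 25% in these data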;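 further: 0% = enzyme with DMSO only and 100% = wells lacking PAFAH1B3 protein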
Target sequence (Q15102 whole entry, looked up): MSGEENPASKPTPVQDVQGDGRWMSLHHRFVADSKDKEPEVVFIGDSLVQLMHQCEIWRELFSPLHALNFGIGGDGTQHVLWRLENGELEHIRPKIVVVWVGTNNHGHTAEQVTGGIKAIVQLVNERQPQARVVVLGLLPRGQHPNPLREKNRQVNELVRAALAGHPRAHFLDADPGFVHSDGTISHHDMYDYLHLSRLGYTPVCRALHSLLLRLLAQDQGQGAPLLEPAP
PAFAH2 inh: inhibitors of human PAFAH2; Q99487; recombinant PAFAH2, FP-rhodamine activity probe, fluorescence polarization; inhibition, % at 3.39 µM; 340,000 tested, 0.99% active; AID 492956;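 active means inhibition above the mean over all tested compounds plus 3 SD, cut at about 30% in these data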;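 further: inhibitors block probe labeling of enzyme so polarization drops; 0% = enzyme with DMSO and 100% = wells lacking PAFAH2 protein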
PAFAH1B2 FP inh: inhibitors of human PAFAH1B2; P68402; recombinant PAFAH1B2, FP-rhodamine activity probe, fluorescence polarization; inhibition, % at 3.39 µM; 340,000 tested, 1.2% active; AID 492953;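 active means inhibition above the mean of all tested compounds plus 3 SD, cut at about 24% in these data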;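 further: 0% = enzyme with DMSO and 100% = wells lacking PAFAH1B2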
Apaf1 inhib: blocks human Apaf-1 apoptosome activity; reconstituted apoptosome caspase-3 activity, DEVD-Rh110 fluorescence; inhibition, % at 20 µM; O14727; 330,000 tested, 0.71% active; active means inhibition of at least 40% at 20 µM;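 further: plate controls were DMSO wells for no effect and DEVD-CHO caspase inhibitor wells for full effect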
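Material: reconstituted apoptosome with Apaf-1, cytochrome c, caspase-9, procaspase-3, dATP. Technique: Rh110 fluorescence intensity. Buffer or medium: pH 7.5 Hepes buffer with CHAPS, BSA, DTT. Times: 30 min plus 50 min, RT.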
PAFAH2 FP conf: PAFAH2 (human) inhibition, confirmed. shares compounds with PAFAH2 inh. recombinant PAFAH2, FP-rhodamine activity probe, fluorescence polarization. inhibition, % at 3.39 µM. 2,300 tested, 65% active. AID 493030;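 active means mean inhibition over three repeats above a set limit taken from the earlier primary screen, cut at about 30% in these data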;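 further: inhibitor blocks binding of rhodamine activity probe so polarization falls; 0% = enzyme with DMSO and 100% = wells lacking PAFAH2 protein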
* hit, by the source's call; nt = not tested or not shown.

SMILES	TDP2 absorb	PAFAH1B3 FP inh	PAFAH2 inh	PAFAH1B2 FP inh	Apaf1 inhib	PAFAH2 FP conf
Brc1ccc(-c2csc(N3CCNCC3)n2)cc1	-8	nt	nt	nt	nt	nt
COC(=O)[C@]12C[C@H](CC(=O)NCc3ccc(C)o3)C(=O)N(Cc3ccc4c(c3)OCO4)C1=C[C@H](COCc1ccccc1)O[C@@H]2C	-3	nt	nt	nt	nt	nt
CC1CC1C(=O)OCC(=O)NCc1ccc(Cl)cc1Cl (stereo unspecified)	-10	4	62*	5	-1	53*
COc1ccccc1CC(=O)Nc1ccc([N+](=O)[O-])cc1O	-7	5	34*	11	4	15
O=C(Nc1ncccn1)c1ccc([N+](=O)[O-])o1	1	8	78*	8	-1	67*
COc1ccc(C(=O)COC(=O)/C=C/c2ccc(S(=O)(=O)Nc3cccc(S(N)(=O)=O)c3)cc2)cc1	-14	3	32*	2	0	19
O=C1/C(=C\c2ccco2)SC(=S)N1C1CCCCC1	nt	nt	nt	nt	4	nt
C[C@@H]1COc2cc(Br)ccc2S(=O)(=O)N1Cc1cn(Cc2ccc(Cl)cc2)nn1	-4	nt	nt	nt	nt	nt
CCN(CC)S(=O)(=O)c1cccc(NC(=O)COC(=O)C2=COCCO2)c1	-3	15	30*	9	-6	11
CC1C=CCC2C(=O)N(c3ccc(Cl)cc3O)C(=O)C12 (stereo unspecified)	0	9	35*	7	4	23
CN1C(=O)C[C@@](C#N)(C(=O)NCc2ccc3c(c2)OCO3)[C@H]1c1ccccc1	-11	nt	nt	nt	nt	nt
Cc1nc2cc(N3CCCCC3)c(NC(=O)c3ccncc3)cc2c(=O)n1Cc1ccc(Cl)cc1	nt	nt	nt	nt	11	nt
O=C1c2ccccc2-n2c1nc1ccccc1c2=O	3	0	32*	6	6	20
O=c1oc2ccccc2c(Nc2ccc3ccccc3c2)c1[N+](=O)[O-]	nt	3	34*	7	7	28
COc1ccccc1CNC(=O)COC(=O)c1c[nH]c2ccccc12	-6	6	33*	0	5	18
O=C(NC1CCCCC1)C(c1ccc2ncccc2c1)N(Cc1ccc2c(c1)OCO2)C(=O)c1cccs1 (stereo unspecified)	-6	-4	12	3	9	nt
CCN(CC)S(=O)(=O)c1ccc(/C=C/C(=O)OCC(=O)NCc2cccs2)cc1	0	3	93*	-2	-10	80*
COc1cc(/C=C/C(=O)OCC(=O)NCc2ccco2)ccc1O	4	4	66*	4	0	46*
C=CCn1c(Cc2cccs2)nnc1SCC(=O)Nc1cccc2ccccc12	-1	nt	nt	nt	nt	nt
CCOc1ccc(CCNC(=O)c2cc3sccc3n2Cc2ccccc2)cc1OCC	9	nt	nt	nt	nt	nt
CC1CCCC(NC(=O)COC(=O)c2cccs2)C1C (stereo unspecified)	7	3	81*	0	2	85*
COC(=O)[C@]12C[C@H](CC(=O)N3CCN(C(=O)C4CC4)CC3)C(=O)N(Cc3cccc4ccccc34)C1=C[C@H](C(C)(C)C)O[C@@H]2C	1	nt	nt	nt	nt	nt
O=C(NC(=S)NNC(=O)c1ccccc1O)c1cccc([N+](=O)[O-])c1	-6	19	42*	10	-5	27
COc1cccc(NC(=O)COC(=O)c2cc(S(=O)(=O)N3CCOCC3)ccc2C)c1	4	6	35*	1	12	21
CCCNC(=O)COC(=O)/C=C/c1ccc2c(c1)OCO2	3	-1	51*	3	-9	42*
SMILES	TDP2 absorb	PAFAH1B3 FP inh	PAFAH2 inh	PAFAH1B2 FP inh	Apaf1 inhib	PAFAH2 FP conf
C/C=C/c1ccc([C@H]2[C@@H](CN(CC(C)C)S(=O)(=O)c3ccccc3[N+](=O)[O-])N(C(=O)Nc3cccc(OC)c3)[C@H]2CO)cc1	0	nt	nt	nt	nt	nt
Cc1ccc(S(=O)(=O)N2CCN(C(=O)CSc3ccc(Cl)cc3)CC2)cc1	-21	6	-1	16	23	nt
O=c1oc(-c2cc3ccccc3o2)nc2sc3c(c12)CCCC3	8	0	69*	-7	-3	68*
Cc1cccc(NC(=O)Cc2nc(-c3c[nH]c(C(=O)N4CCCC4)c3)cs2)c1	19	0	35*	-2	14	12
O=C(Nc1ccccc1Cl)OC1CC2CC1[C@H]1CCCCN1[C@H]2Cc1ccccc1 (stereo partly specified)	0	nt	nt	nt	nt	nt
CN(C)c1cccc(/C=C2\CC3(OC(=O)c4ccco4)CCCN2C3)c1 (stereo unspecified)	4	nt	nt	nt	nt	nt
CC(C)NC(=O)COC(=O)/C=C/c1ccc(F)cc1	0	5	36*	-3	-4	22
C=CCN1[C@@H](C)COc2cc(N3CCCC3)ccc2S1(=O)=O	-2	nt	nt	nt	nt	nt
C[C@H]1[C@@H](OC(=O)Nc2cccc(C(F)(F)F)c2)CC[C@@]23CCCN2C(=O)CCC[C@@H]13	3	nt	nt	nt	nt	nt
O=Cc1ccc(-c2nc3ccccc3s2)o1	10	1	-5	-6	6	nt
N/C(=N\OC(=O)c1ccccc1)c1ccncc1	5	0	0	3	2	nt
O=C(COC(=O)C12CC3CC(CC(O)(C3)C1)C2)Nc1ccc(Cl)c(S(=O)(=O)N2CCOCC2)c1	1	12	48*	4	-2	24
CC(NS(=O)(=O)c1ccc(Cl)c(Cl)c1)C(=O)OCC(=O)Nc1ccc2c(c1)OCO2 (stereo unspecified)	-14	5	31*	3	2	24
CCN(c1cc(C)cc(C)c1)S(=O)(=O)c1nnc(NC(=O)C(C)(C)C)s1	-2	7	5	8	12	nt
O=c1c(C(c2c(O)nc3n(c2=O)CCS3)c2cccc3ccccc23)c(O)nc2n1CCS2	1	-3	37*	3	8	26
COc1cc(/C=N/NC(=O)c2ccc(COc3cc(C)ccc3C(C)C)cc2)cc(OC)c1O	-6	7	-11	0	-10	nt
Cc1ccc(CO/N=C/c2c(O)cc(C)oc2=O)cc1	-1	4	37*	22	-2	12
CCOC(=O)N1C(=O)C[C@](Sc2ccc(OC)cc2)(C(=O)N2CCN(c3ncccn3)CC2)[C@H]1c1ccc(OC)cc1	-1	nt	nt	nt	nt	nt
O=C(COC(=O)c1cccnc1Nc1ccccc1F)NC1CC1	-11	8	-1	4	1	nt
O=c1c2c([nH]c3ccccc13)C(=C1CCCC1)CC2	nt	12	33*	9	5	7
COc1ccc(-c2cc(C(=O)NN=Cc3ccc(C)s3)[nH]n2)cc1	-3	nt	nt	nt	nt	nt
CCOc1ncccc1C(=O)OCC(=O)Nc1ccc2c(c1)OCO2	8	-1	32*	4	-7	36*
O=c1c2c([nH]c3ccccc13)CCCC2	-5	6	2	5	-6	nt
C=CCOC(=O)c1cc(-c2ccc(/C=C3\C(=O)NC(=O)C(C#N)=C3C)o2)ccc1Cl	-4	11	42*	12	nt	19

From PubChem BioAssay
